From ChEMBL document CHEMBL3286372, “Design, synthesis and structure-activity relationship of novel semi-synthetic flavonoids as antiproliferative agents” (2014)

Assays:
Format in all cases: functional
A498 = assay: Growth inhibition of human A498 cells after 48 hrs by coulter counting analysis; settings: A498, 48 h
Procedure, shortened: (§1)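 NCI five-dose screen at 0.01-100 µM, diluted from DMSO stocks in buffered saline (final DMSO <1%). Cells at 6×10^4 cells/ml in RPMI 1640 with 10% FBS, in duplicate wells, at 37 °C under 5% CO2 for 48 h. Cells diluted tenfold in saline and Coulter-counted. GI50, TGI and LC50 taken from log concentration-growth inhibition curves.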

SNB-19 = assay: Growth inhibition of human SNB19 cells after 48 hrs by coulter counting analysis; settings: SNB-19, 48 h
Procedure, shortened: (§2)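 Five-dose NCI-60 follow-up, 0.01–100 µM, made from DMSO stock in buffered saline (final DMSO <1%), in duplicate wells. Cells in RPMI 1640 with 10% FBS at 6×10^4 cells/ml, 37 °C, 5% CO2, 48 h. Cells diluted tenfold in saline, Coulter-counted and corrected for dilution. GI50, TGI and LC50 taken from log concentration–percent growth curves.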

[1] = Growth inhibition of human OVCAR8 cells at 10 uM after 48 hrs by sulforhodamine B assay relative to control; settings: OVCAR-8, 48 h, read-out: GI
Procedure, shortened: (§3)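 NCI-60 primary screen at a single 10 µM dose. Continuous 48 h exposure, with growth or viability estimated by sulforhodamine B protein staining. Reported as percent growth inhibition of treated cells relative to untreated growth.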

SN12C = assay: Growth inhibition of human SN12C cells after 48 hrs by coulter counting analysis; procedure, shortened: as §2
NCI-H226 = assay: Growth inhibition of human NCI-H226 cells after 48 hrs by coulter counting analysis; settings: NCI-H226, 48 h; procedure, shortened: as §2
[2] = Growth inhibition of human SF295 cells after 48 hrs by coulter counting analysis; settings: SF-295, 48 h; procedure, shortened: as §2
[3] = Growth inhibition of human NCI60 cells after 48 hrs by coulter counting analysis; settings: NCI60, 48 h
Procedure, shortened: (§4)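 Five-dose screen (0.01-100 µM, DMSO-solubilized, under 1% DMSO final), cells in RPMI 1640 + 10% FBS at 6×10^4 cells/ml, duplicate wells, 37 °C, 5% CO2, 48 h. Cells then diluted tenfold in saline and counted by Coulter counter with dilution correction. Controls held buffer/saline/DMSO at matching dilutions. GI50 derived from log concentration-percent growth inhibition curves.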

SK-MEL-28 = assay: Growth inhibition of human SK-MEL-28 cells after 48 hrs by coulter counting analysis; settings: SK-MEL-28, 48 h; procedure, shortened: as §2
SK-MEL-5 = assay: Growth inhibition of human SK-MEL-5 cells after 48 hrs by coulter counting analysis; settings: SK-MEL-5, 48 h; procedure, shortened: as §2
DU-145 = assay: Growth inhibition of human DU145 cells at 10 uM after 48 hrs by sulforhodamine B assay relative to control; settings: DU-145, 48 h, read-out: GI
Procedure, shortened: (§5)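 NCI-60 primary screen at a single dose of 10 µM with 48 h continuous exposure. Growth or viability read by sulforhodamine B protein staining and expressed as percent growth inhibition versus untreated cells.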

RPMI-8226 = assay: Growth inhibition of human RPMI8226 cells at 10 uM after 48 hrs by sulforhodamine B assay relative to control; settings: RPMI-8226, 48 h, read-out: GI; procedure, shortened: as §3
SK-MEL-2 = assay: Growth inhibition of human SK-MEL-2 cells after 48 hrs by coulter counting analysis; settings: SK-MEL-2, 48 h; procedure, shortened: as §2
ACHN = assay: Growth inhibition of human ACHN cells after 48 hrs by coulter counting analysis; procedure, shortened: as §1
[4] = Growth inhibition of human UACC62 cells after 48 hrs by coulter counting analysis; settings: UACC-62, 48 h
Procedure, shortened: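 NCI five-dose screen, 0.01-100 µM, from DMSO stocks diluted in buffer saline (final DMSO <1%). Cells grown in RPMI 1640 + 10% FBS, seeded at 6×10^4 cells/ml, in duplicate wells. Exposure 48 h at 37 °C, 5% CO2. Cells diluted 10-fold in saline and counted by Coulter counter. GI50 derived from log concentration–percent growth inhibition curves. Controls carried matching PBS/saline/DMSO.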

CCRF-CEM = assay: Growth inhibition of human CCRF-CEM cells after 48 hrs by coulter counting analysis; procedure, shortened: as §1
MCF7 [5] = assay: Growth inhibition of human MCF7 cells after 48 hrs by coulter counting analysis; settings: MCF7, 48 h; procedure, shortened: as §1
MDA-MB-468 = assay: Growth inhibition of human MDA-MB-468 cells at 10 uM after 48 hrs by sulforhodamine B assay relative to control; settings: MDA-MB-468, 48 h, read-out: GI; procedure, shortened: as §3
[6] = Growth inhibition of human NCI-ADR-RES cells after 48 hrs by coulter counting analysis; procedure, shortened: as §2
KM12 [7] = assay: Growth inhibition of human KM12 cells at 10 uM after 48 hrs by sulforhodamine B assay relative to control; settings: KM12, 48 h, read-out: GI; procedure, shortened: as §5
[8] = Growth inhibition of human MOLT4 cells at 10 uM after 48 hrs by sulforhodamine B assay relative to control; settings: MOLT-4, 48 h, read-out: GI; procedure, shortened: as §3
CAKI-1 = assay: Growth inhibition of human CAKI-1 cells after 48 hrs by coulter counting analysis; settings: CAKI-1, 48 h; procedure, shortened: as §1
NCI-H23 = assay: Growth inhibition of human NCI-H23 cells after 48 hrs by coulter counting analysis; settings: NCI-H23, 48 h; procedure, shortened: as §2
[9] = Growth inhibition of human OVCAR5 cells after 48 hrs by coulter counting analysis; settings: OVCAR-5, 48 h; procedure, shortened: as §2
[10] = Growth inhibition of human HOP92 cells after 48 hrs by coulter counting analysis; settings: HOP-92, 48 h; procedure, shortened: as §1
786-0 = assay: Growth inhibition of human 786-0 cells after 48 hrs by coulter counting analysis; settings: 786-0, 48 h; procedure, shortened: as §1
KM12 [11] = assay: Growth inhibition of human KM12 cells after 48 hrs by coulter counting analysis; settings: KM12, 48 h; procedure, shortened: as §1
MDA-MB-435 = assay: Growth inhibition of human MDA-MB-435 cells after 48 hrs by coulter counting analysis; settings: MDA-MB-435, 48 h; procedure, shortened: as §1
[12] = Growth inhibition of human HCC2998 cells after 48 hrs by coulter counting analysis; settings: HCC 2998, 48 h; procedure, shortened: as §1
A549 = assay: Growth inhibition of human A549/ATCC cells after 48 hrs by coulter counting analysis; settings: A549, 48 h; procedure, shortened: as §1
HL-60(TB) = assay: Growth inhibition of human HL-60(TB) cells after 48 hrs by coulter counting analysis; settings: HL-60, 48 h; procedure, shortened: as §4
NCI-H460 = assay: Growth inhibition of human NCI-H460 cells at 10 uM after 48 hrs by sulforhodamine B assay relative to control; settings: NCI-H460, 48 h, read-out: GI; procedure, shortened: as §3
MCF7 [13] = assay: Growth inhibition of human MCF7 cells at 10 uM after 48 hrs by sulforhodamine B assay relative to control; settings: MCF7, 48 h, read-out: GI; procedure, shortened: as §5
[14] = Growth inhibition of human SF539 cells after 48 hrs by coulter counting analysis; settings: SF-539, 48 h; procedure, shortened: as §2
[15] = read-out: LC50 (the source's name)

SMILES | GI50 (A498) [µM] | GI50 (SNB-19) [µM] | GI50 (SN12C) [µM] | GI50 (NCI-H226) [µM] | GI50 [2] [µM] | LC50 [3] [µM] | TGI [3] [µM] | GI50 (SK-MEL-28) [µM] | GI50 (SK-MEL-5) [µM] | inhibition of growth at 10 µM (DU-145) [%] | inhibition of growth at 10 µM (RPMI-8226) [%] | GI50 (SK-MEL-2) [µM] | GI50 (ACHN) [µM] | GI50 [4] [µM] | GI50 (CCRF-CEM) [µM] | GI50 (MCF7 [5]) [µM] | inhibition of growth at 10 µM (MDA-MB-468) [%] | GI50 [6] [µM] | inhibition of growth at 10 µM (KM12 [7]) [%] | inhibition of growth at 10 µM [8] [%] | further results
COc1c2occc2c(OC)c2c(=O)c(CN3CCOCC3)c(/C=C/c3ccc(N(C)C)cc3)oc12 | 2.34 | 1.98 | 2.45 | 2.06 | 1.82 | 60.2 | 5.24 | 2.3 | 1.09 | 93 | 80 | 1.39 | 2.16 | 1.86 | 1.17 | 1.88 | 70 | 2.63 | 73 | 88 | inhibition of growth at 10 µM [1]: 80%; CC50 (SK-MEL-5; [15]): 4.99 µM; CC50 (SK-MEL-2; [15]): 5.89 µM; LC50 [4]: 7.61 µM; GI50 (CAKI-1): 1.89 µM; GI50 (NCI-H23): 2.56 µM; GI50 [9]: 2.59 µM; GI50 [10]: 0.24 µM; GI50 (786-0): 1.93 µM; GI50 (KM12 [11]): 1.73 µM; GI50 (MDA-MB-435): 2.05 µM; GI50 [12]: 2.62 µM; GI50 (A549): 2.83 µM; GI50 (HL-60(TB)): 1.55 µM; LC50 (HL-60(TB)): 9.7 µM
COc1ccccc1/C=C/C(=O)c1c(O)cc2occc2c1OC | 46 | 30.8 | > 100 | 25.1 | 16.6 | 100 | 89.1 | > 100 | > 100 | 78 | 86 | > 100 | 30 | 23.7 | 9.72 | 9.56 | 84 | 29.6 | 63 | 66 | inhibition of growth at 10 µM (NCI-H460): 61%; inhibition of growth at 10 µM (MCF7 [13]): 60%; GI50 (CAKI-1): > 100 µM; GI50 [14]: 24.3 µM; GI50 (NCI-H23): 22.4 µM; GI50 [9]: > 100 µM; GI50 [10]: 2.98 µM; GI50 (786-0): 35.3 µM; GI50 (KM12 [11]): > 100 µM; GI50 (MDA-MB-435): 5.69 µM; GI50 [12]: > 100 µM; GI50 (A549): > 100 µM
